Here are results for 5 molecules from PMC6088348 (ACS Medicinal Chemistry Letters, 2018).

Usually IC50 stands for the concentration needed to halve the response being measured.

The subject of data set [1] is tryptase activity in HMC1 cell lysates. Kind of data set: Inhibition of cellular tryptase activity assessed in HMC1 cell lysates. It is filed as cell-based, human. The note with it: read-out: IC50 in HMC1 cellular lysates; lysates of inhibitor-treated HMC1 cells. Put shortly:
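Tryptase activity measured in lysates of cultured HMC1 human mast cells. IC50 with SEM from nonlinear regression, Hill slope unconstrained.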

Data set [2] in a line: Stability of the linker moiety in aqueous buffers and plasma. It counts as physicochemical. The settings on record: relative to the initial α-hydroxyacetonyl ether.

SMILES strings stand for the structures.

Regarding `NCc1cccc(C2CCN(C(=O)c3cccc(OCC(=O)C4(O)CCC4)c3)CC2)c1` [Compound 1a], in data set [1], the IC50 is 454 nM. Moreover, the “stability under aqueous conditions” value in data set [2] is on record as “improved stability”.
For the molecule `NCc1cccc(C2CCN(C(=O)c3cccc(OCC(O)C4(O)CCC4)c3)CC2)c1` (stereo not shown) [Compound 1b], the IC50 in data set [1] amounted to 8400 nM.
Take `CC(C)(O)C(=O)C(=O)Nc1cccc(C(=O)N2CCC(c3cccc(CN)c3)CC2)c1` [Compound 3a]: the IC50 in data set [1] is 113 nM.
As for `NCc1cccc(C2CCN(C(=O)c3cccc(NC(=O)C(=O)C4(O)CCC4)c3)CC2)c1` [Compound 2a], in data set [1], the IC50 is 314 nM. Besides, the “stability under aqueous conditions” value in data set [2] is given as “improved stability”.
Consider `CC(C)(O)C(O)C(=O)Nc1cccc(C(=O)N2CCC(c3cccc(CN)c3)CC2)c1` (stereo not shown) [Compound 3b], for which the IC50 in data set [1] was 13300 nM.
